How the values were obtained:
[1] = target: Growth hormone secretagogue receptor type 1 (Homo sapiens, UniProt Q92847); experiment: Antagonist activity at recombinant human GHSR1a expressed in HEK293 cells assessed as inhibition of ghrelin-induced intracellular calcium release incubated for 20 secs and measured after 2 mins by FLIPR assay; type: functional, cell-based
In short: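 HEK293/GHSR1a cells were dye-loaded for 30-60 min. Compounds and 10 nM ghrelin were added at t = 20 s, with a 15 min compound preincubation described. Calcium response was read for 2 min. IC50 was taken from dose-response fits of the reduction in ghrelin response; mean of at least two independent runs done in triplicate.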

[2] = Clearance in human liver microsomes at 0.625 uM preincubated for 5 mins followed by NADPH addition and measured after 60 mins by LC-MS/MS analysis; type: ADME, microsome; conditions: read-out: CLH
In short: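 Liver microsomes (0.625 mg/mL protein) in 50 mM potassium phosphate pH 7.4 with 0.625 µM test item, prewarmed 5 min at 37 °C. Reaction started with NADPH (5 mM solution). Samples taken at 0, 5, 15, 30 and 60 min into cold MeCN with internal standard, analysed by LC-MS/MS. Intrinsic clearance derived by the half-life approach.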

[3] = Half life in rat at 3 mg/kg, iv after 24 hrs by LC-MS/MS analysis; type: ADME, organism-based; conditions: in vivo
In short: (§1)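 Rats given 3 mg/kg i.v. via tail vein, in 2% DMSO/50% of 40% HP-β-CD. EDTA plasma sampled at 0.08–24 h and analysed by LC-MS/MS, calibration range 5-5000 ng/mL.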

[4] = Volume of distribution in rat at 3 mg/kg, iv after 24 hrs by LC-MS/MS analysis; type: ADME, organism-based; conditions: in vivo; in short: as §1
[5] = Tmax in rat at 3 mg/kg, po via gavage by LC-MS/MS analysis; type: ADME, organism-based; conditions: in vivo
In short: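 Rats given 3 mg/kg by oral gavage as a suspension in 2% DMSO/98% of 0.5% CMC. EDTA plasma sampled at 0.25–24 h and analysed by LC-MS/MS. Bioavailability estimated against the 3 mg/kg i.v. arm.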

[6] = Protein binding in rat plasma at 1 uM after 6 hrs by equilibrium dialysis; type: ADME, cell-free; conditions: read-out: PPB
In short: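 Compound spiked at 1.0 µM final (0.5% DMSO) into plasma. Equilibrium dialysis against DPBS pH 7.4 across a 12–14 kD membrane for 6 h at 37 °C, in triplicate. Buffer-only controls used for nonspecific binding. Unbound fraction = acceptor/donor concentration by LC-MS/MS; reported as % bound.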

Mus musculus [7] = experiment: Anti-obesity activity in C57BL/6J mouse assessed as inhibition of anamorelin-induced increase in food intake by measuring cumulative food intake at 10 mg/kg, ip pretreated for 10 mins followed by anamorelin addition and measured after 8 hrs post dose (reference value: 2.97 +/- 0.09 g); type: functional
In short: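 Male C57BL/6J mice (18–22 g at arrival), fed ad libitum. Dosed 10 mg/kg i.p. at t = 0 in 10% DMAC/6% Solutol HS 15/84% PBS, then anamorelin 30 mg/kg p.o. (0.5% CMC) at 10 min. Cumulative food intake recorded at 1, 2, 4, 8 and 24 h; n=6 per group; mean ± SEM; ANOVA with Dunnett test versus vehicle+anamorelin.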

Mus musculus [8] = experiment: Anti-obesity activity in C57BL/6J mouse assessed as inhibition of anamorelin-induced increase in food intake by measuring cumulative food intake at 30 mg/kg, po pretreated for 10 mins followed by anamorelin addition and measured after 2 hrs post dose (reference value: 1.37 +/- 0.05 g)
Mus musculus [9] = experiment: Anti-obesity activity in C57BL/6J mouse assessed as inhibition of anamorelin-induced increase in food intake by measuring cumulative food intake at 30 mg/kg, po pretreated for 10 mins followed by anamorelin addition and measured after 4 hrs post dose (reference value: 2.09 +/- 0.08 g)

Growth hormone secretagogue receptor type 1, sequence (Q92847 whole entry): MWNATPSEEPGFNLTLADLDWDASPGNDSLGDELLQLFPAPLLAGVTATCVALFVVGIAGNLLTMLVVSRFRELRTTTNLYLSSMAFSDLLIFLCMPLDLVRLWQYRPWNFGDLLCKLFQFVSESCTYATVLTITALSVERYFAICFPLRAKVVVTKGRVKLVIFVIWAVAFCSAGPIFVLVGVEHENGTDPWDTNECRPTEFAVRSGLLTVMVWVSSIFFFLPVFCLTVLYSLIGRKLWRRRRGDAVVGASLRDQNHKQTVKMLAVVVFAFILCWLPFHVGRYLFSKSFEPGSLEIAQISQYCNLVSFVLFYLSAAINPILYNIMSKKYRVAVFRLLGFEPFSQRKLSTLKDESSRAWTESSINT

## Cc1cc(-c2ccc3c(c2)CC[C@H]3N2CCC(N(C)C(=O)N[C@@H](C)c3ccc(C#CC4CC4)c(Cl)c3Cl)CC2)ncn1
[1]
  IC50: 68.2 nM
[2]
  microsomal CLint at 0.625 µM: 74.7 µL/min/mg
[3]
  half-life: 389 min
[4]
  Vd: 8.48 L/kg
[5]
  Tmax: 6.7 h
[6]
  fraction unbound at 6 h, 1 µM: 0.0001
Mus musculus [7]
  Activity: 2.78 g
Mus musculus [8]
  Activity: 0.86 g
Mus musculus [9]
  Activity: 1.45 g

From ChEMBL document CHEMBL4257564, “Rational Design, Synthesis, and Pharmacological Characterization of Novel Ghrelin Receptor Inverse Agonists as Potential Treatment against Obesity-Related Metabolic Diseases” (J Med Chem, 2018)
